Activity calls are given as the source filed them. The calls are words filed in the database; no cut-off is given here.

In general, IC50 refers to the concentration at which inhibition is half-maximal. Low readings indicate greater potency, high ones weaker potency.

For assay [1], the system named is HepG2. The experiment in a line: Antitumor activity against human HepG2 cells xenografted in BALB/c nude mouse assessed as tumor growth inhibition at 5 mg/kg, iv administered once every 2 days for 21 days measured every 3 days up to 35 days relative to control. The assay is classed as functional. The following applies: read-out: TGI. Summed up:
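Female BALB/c nude mice, six weeks old (16–18 g), inoculated in the right gluteal region with 1 × 10⁷ HepG2 cells in 0.1 mL DMEM. When tumours reached 100 mm³, mice were randomised into four groups of six. Dosing was by tail-vein injection; the vehicle group followed the test schedule. Tumours were measured by caliper every 3 days, with volume = π/6 × length × width × width.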
Background: Xenograft models place foreign cells or tissue in a host animal.

Assay [2] has as its system HepG2. The assay is described as follows: Antiproliferative activity against human HepG2 cells after 24 hrs by MTT assay. The assay is classed as functional, cell-based. Conditions: HepG2, 24 h. In a few lines:
(§1)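 Seeded at 1 × 10⁴ cells per well, incubated 24 h before treatment. MTT (20 µL of 5 mg/mL in PBS) added per well and incubated until purple precipitate appeared. Medium removed, precipitate dissolved in 150 µL DMSO, shaken 10 min, absorbance read at 570 nm. Growth expressed as percentage of untreated control.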
In general terms: Tetrazolium dyes change colour on reduction, which living cells bring about.

Assay [3] in a line: Antiproliferative activity against taxol resistant human HCT8 cells after 24 hrs by MTT assay. The following applies: HCT-8, 24 h. The assay is classed as functional, cell-based. In a few lines: as §1
Assay [4] in a line: Antiproliferative activity against vincristine resistant human HCT8 cells after 24 hrs by MTT assay. The assay is classed as functional, cell-based. The following applies: HCT-8, 24 h. Summed up:
as §1

For assay [5], the system named is K562. The assay is described as follows: Antiproliferative activity against human K562 cells after 24 hrs by MTT assay. Type of assay: functional, cell-based. The following applies: K562, 24 h. In a few lines: as §1
The subject of assay [6] is HCT-116. The experiment in a line: Antiproliferative activity against human HCT116 cells after 24 hrs by MTT assay. The assay is classed as functional, cell-based. The following applies: HCT-116, 24 h. Summed up: as §1
Assay [7] concerns HepG2. The assay is described as follows: Cell cycle arrest in human HepG2 cells assessed as accumulation at G1-phase at 0.50 uM after 24 hrs by propidium iodide staining-based flow cytometric analysis (reference value: 42.5%). The assay is classed as functional. Summed up:
(§2)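 HepG2 cells (2 × 10⁵) cultured 24 h, then given 0.1% DMSO vehicle or compound for 24 h. Fixed in ice-chilled methanol at least 30 min at 4 °C, washed twice with PBS, then stained 0.5 h at 37 °C in PBS with 1 mg/mL RNase A and propidium iodide. DNA content measured by flow cytometry for phase distribution.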
On the technique in general: A flow cytometer gives signals particle by particle.

Assay [8] deals with SK-OV-3. The assay is described as follows: Antiproliferative activity against human SKOV3 cells after 24 hrs by MTT assay. The assay is classed as functional, cell-based. Conditions: SK-OV-3, 24 h. Summed up:
as §1

Assay [9] deals with HepG2. The assay is described as follows: Cell cycle arrest in human HepG2 cells assessed as accumulation at G2/M-phase at 0.125 uM after 24 hrs by propidium iodide staining-based flow cytometric analysis (reference value: 25.5%). The assay is classed as functional. In a few lines: as §2
A short description of assay [10]: Cytotoxicity against human LO2 cells after 24 hrs by MTT assay. The assay is classed as cell-based. The following applies: L02, 24 h. Summed up: as §1
The species entered for assay [11] is Rattus norvegicus. The experiment in a line: Inhibition of rat tubulin polymerization at 10 uM measured for 60 mins by luminometric analysis.
The subject of assay [12] is HepG2. The assay is described as follows: Cell cycle arrest in human HepG2 cells assessed as accumulation at S-phase at 0.125 uM after 24 hrs by propidium iodide staining-based flow cytometric analysis (reference value: 32%). The assay is classed as functional. Summed up:
as §2

The test system of assay [13] is PC-3. The assay is described as follows: Antiproliferative activity against human PC3 cells after 24 hrs by MTT assay. The assay is classed as functional, cell-based. The following applies: PC-3, 24 h. In a few lines:
as §1

Assay [14] can be described thus: Antiproliferative activity against human […] cells after 24 hrs by MTT assay. Type of assay: functional, cell-based. In a few lines:
as §1

Assay [15] relates to HepG2. The experiment in a line: Induction of apoptosis in human HepG2 cells after 48 hrs by propidium iodide staining-based flow cytometric analysis. Type of assay: functional, cell-based.
For assay [16], the system named is MCF7. The assay is described as follows: Antiproliferative activity against human MCF7 cells after 24 hrs by MTT assay. The assay is classed as functional, cell-based. Conditions: MCF7, 24 h. In a few lines:
as §1

The test system of assay [17] is HepG2. The assay is described as follows: Antitumor activity against human HepG2 cells xenografted in BALB/c nude mouse assessed as tumor growth inhibition at 30 mg/kg, iv administered once every 2 days for 21 days measured every 3 days up to 35 days relative to control. Type of assay: functional. Conditions: read-out: TGI. Summed up: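 Female BALB/c nude mice, six weeks old (16–18 g), inoculated in the right gluteal region with 1 × 10⁷ HepG2 cells in 0.1 mL DMEM. At 100 mm³, randomized into four groups of six. Tail-vein dosing every other day for 21 days; vehicle control on the same schedule; 5-Fu 5 mg/kg iv daily as reference. Caliper measurement every 3 days, volume = π/6 × length × width × width. Compared with control by t test.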

The test system of assay [18] is HepG2. The experiment in a line: Cell cycle arrest in human HepG2 cells assessed as accumulation at S-phase at 0.375 uM after 24 hrs by propidium iodide staining-based flow cytometric analysis (reference value: 32%). Type of assay: functional. In a few lines:
as §2

For assay [19], the system named is HepG2. The assay is described as follows: Cell cycle arrest in human HepG2 cells assessed as accumulation at G1-phase at 0.125 uM after 24 hrs by propidium iodide staining-based flow cytometric analysis (reference value: 42.5%). Type of assay: functional. In a few lines: as §2
Assay [20] has as its system HepG2. The experiment in a line: Cell cycle arrest in human HepG2 cells assessed as accumulation at G2/M-phase at 0.375 uM after 24 hrs by propidium iodide staining-based flow cytometric analysis (reference value: 25.5%). Type of assay: functional. In a few lines: as §2
Assay [21] relates to HepG2. The assay is described as follows: Cell cycle arrest in human HepG2 cells assessed as accumulation at S-phase at 0.25 uM after 24 hrs by propidium iodide staining-based flow cytometric analysis (reference value: 32%). The assay is classed as functional. In a few lines: as §2
In assay [22] the test system is HepG2. The experiment in a line: Cell cycle arrest in human HepG2 cells assessed as accumulation at G2/M-phase at 0.50 uM after 24 hrs by propidium iodide staining-based flow cytometric analysis (reference value: 25.5%). The assay is classed as functional. In a few lines:
as §2

The subject of assay [23] is HepG2. The assay is described as follows: Cell cycle arrest in human HepG2 cells assessed as accumulation at S-phase at 0.50 uM after 24 hrs by propidium iodide staining-based flow cytometric analysis (reference value: 32%). Type of assay: functional. Summed up:
as §2

The test system of assay [24] is HepG2. The experiment in a line: Cell cycle arrest in human HepG2 cells assessed as accumulation at G1-phase at 0.375 uM after 24 hrs by propidium iodide staining-based flow cytometric analysis (reference value: 42.5%). Type of assay: functional. In a few lines: as §2
For assay [25], the system named is A549. The assay is described as follows: Antiproliferative activity against human A549 cells after 24 hrs by MTT assay. Type of assay: functional, cell-based. The following applies: A549, 24 h. In a few lines:
as §1

The test system of assay [26] is HepG2. The experiment in a line: Cell cycle arrest in human HepG2 cells assessed as accumulation at G2/M-phase after 24 hrs by propidium iodide staining-based flow cytometric analysis. Type of assay: functional. Summed up: as §2
The subject of assay [27] is HepG2. The assay is described as follows: Cell cycle arrest in human HepG2 cells assessed as accumulation at G2/M-phase at 0.25 uM after 24 hrs by propidium iodide staining-based flow cytometric analysis (reference value: 25.5%). The assay is classed as functional. In a few lines: as §2

Turning to `O=c1[nH]cc(F)c(=O)[nH]1` [FLUOROURACIL], the inhibition in vivo at 5 mg/kg in assay [1] was found to be 25.9%.

Take `CCC(=O)Oc1ccc(C(=O)/C=C/c2ccc3c(ccn3C)c2)c2c1C=CC(C)(C)O2`: the IC50 in [2] is 220 nM; in assay [3], 1600 nM; in assay [4] it was 450 nM; in [5] it was 800 nM; in [6], 1280 nM; in assay [8] it was 230 nM. The half-inhibitory concentration (IC50) is greater than 10000 nM in assay [10]; 650 nM in assay [13]; 1800 nM in [14]; 1500 nM in assay [16]; 680 nM in [25]. The Activity in [7] is 1.6%; in [9], 26.2%; in assay [12], 43.1%; in [15], “Dose-dependent effect”; in assay [18], 22.5%; in assay [19], 30.7%. The Activity is 75% in assay [20]; 35% in [21]; 86% in assay [22]; 12.4% in [23]; 2.5% in [24]; “Dose-dependent effect” in [26]. Besides, in assay [27], the Activity was 60.7%. In [11], the inhibition result was “Active”. Besides, the inhibition in vivo at 30 mg/kg in assay [17] is 56.6%.

Source of the values: ChEMBL document CHEMBL3232988, “Design, synthesis and biological evaluation of a series of pyrano chalcone derivatives containing indole moiety as novel anti-tubulin agents” (Bioorg Med Chem, 2014).
